Hep lipid drop = modulators of hepatic lipid droplet formation | AML12 mouse hepatocytes, oleate lipid droplets, BODIPY imaging | inhibition, % at 6.5 µM | 240,000 compounds, 0.4% hits | AID 1656;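 active = lipid droplet intensity inhibited by at least 50%, with more than 500 cells counted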
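Assay system: AML12 hepatocytes (mouse); Probe or stimulus: oleic acid at 100 µM to induce lipid droplet formation; Dosing: compound at 6.5 µM only; Schedule: compound with oleate, overnight; Detection: fluorescence imaging, 20x objective, two fields per well; Measure: % inhibition of lipid droplet signal.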
STAT3 blocker = inhibitors of IL-6 induced STAT3 signaling; U3A cells, IL-6 STAT3-luciferase reporter, luminescence; host cell line lacks STAT1; inhibition, % at 5.5 µM; 190,000 compounds, 0.89% hits; AID 862;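 active = inhibition above the mean inhibition across all screened compounds plus 3 SD, cut at about 44% in these data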;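 note: 0% = DMSO only wells and 100% = 100 µM nifuroxazide control wells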
PPC-1+TRAIL kill = PPC-1 cancer cell killing with TRAIL present; PPC-1 cells + TRAIL, ATPLite viability luminescence; cell killing (% activity), % at 4 µM or 5 µM; 220,000 compounds, 0.41% hits; AID 1443;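 active = cell killing above 50% in the first pass at 4 µM, then a duplicate retest at 5 µM averaging 50% or more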;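 note: plate controls were cells with TRAIL plus DMSO for no effect and medium-only wells lacking cells for full effect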
STAT1 blocker = STAT1 signaling inhibition. NIH 3T3 STAT1-luciferase reporter, IFN-gamma, luminescence. inhibition, % at 5.5 µM. 200,000 compounds, 0.35% hits. AID 920;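 active = inhibition above a set limit, the mean inhibition across all tested compounds plus 3 SD, cut at about 34% in these data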;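 note: 0% = IFN-gamma with DMSO and 100% = IFN-gamma with 300 µM nifuroxazide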
Platelet DG rel = platelet dense granule release activity. human platelet-rich plasma, SFLLRN dense granule ATP release, luminescence. inhibition, %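 (compounds screened at 7.5 µM in platelet-rich plasma)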. 300,000 compounds, 0.22% hits. AID 1663;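 active = mean replicate score, as percent of positive control, at or above 50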
TAG inh = reduces triacylglycerol accumulation in H9c2 cells | AID 651582 | Nile Red lipid (TAG) fluorescence; cells loaded with 200 µM oleic acid | 230,000 compounds, 0.66% hits | inhibition, % at 12.5 µM;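 active = pattern-corrected inhibition of lipid staining of at least 50% with the nuclear-stain viability signal not falling by more than 50%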;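 note: 0% = DMSO wells and 100% = triacsin C control wells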
Hep lipid conf = confirmation of inhibitors of hepatic lipid droplet formation; shares compounds with Hep lipid drop; AML12 mouse hepatocytes, BODIPY lipid droplet imaging; droplets induced with 100 µM oleic acid; inhibition, % at 5.2 µM; 870 compounds, 65% hits;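 active = inhibition of lipid droplet metric at least 50%, with more than 300 cells in each of four replicates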;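 note: plate controls were DMSO with oleic acid for no effect and 5 µM Triacsin-C for full effect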
AML12 tox img = AML12 hepatocyte cytotoxicity (counter-screen) | shares compounds with Hep lipid drop | AML12 mouse hepatocytes, DAPI nuclear morphology cytotoxicity imaging; stronger effect = higher value; cells fed 100 µM oleate overnight | z-score at 5 µM | 870 compounds, 3% hits | AID 463200; in the data active = z-score above about 6.3;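 note: compound exposure lasted overnight at 37 °C before fixation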
AML12 tox ATP = AML12 hepatocyte cytotoxicity, confirmed. shares compounds with Hep lipid drop. AML12 mouse hepatocyte viability, ATP luminescence; cells loaded with 100 µM oleic acid. cytotoxicity, % at 50 µM. 530 tested, under 10 active;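 active = cytotoxicity above 50% in each of four replicates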;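 note: compound exposure lasted overnight at 37 °C before the ATP read; 0% = DMSO-treated cells and 100% = wells with no cells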
* = called active by the depositor; . = no result shown. A selection: hits, their analogues and other compounds. The true share with any hit is near 1.5%.

SMILES	Hep lipid drop	STAT3 blocker	PPC-1+TRAIL kill	STAT1 blocker	Platelet DG rel	TAG inh	Hep lipid conf	AML12 tox img	AML12 tox ATP
CCN(C1CCCCC1)S(=O)(=O)c1ccc(S(=O)(=O)NCCc2ccncc2)cc1	.	-6	-10	-1	-4	.	.	.	.
O=C1NC(Cc2ccc(O)cc2)c2nc3ccc(F)cc3c(=O)n2-c2ncccc21 (stereo unspecified)	.	.	.	.	.	4	.	.	.
COc1ccc(-n2ccnc(SCC(=O)NCc3ccccc3Cl)c2=O)cc1	14	.	.	.	-15	.	.	.	.
Cc1nn(Cc2ccc(Cl)cc2)c(C)c1NC(=O)c1cc(-c2ccc3c(c2)OCO3)on1	.	4	3	14	-15	.	.	.	.
C=CCN1C(=O)c2ccccc2Sc2ccc(C(=O)NCC(OC)OC)cc21	55*	.	.	.	-2	.	34	-0.91	.
Cc1cccc(NC(=O)Cn2cc(C(=O)C3CC3)c3ccccc32)c1	51*	.	.	.	.	.	93*	-0.11	20
COC(=O)c1sc(NC(=O)c2c(-c3ccccc3)noc2C)nc1C	-2	.	.	.	10	10	.	.	.
Cc1c(S(=O)(=O)c2ccccn2)c(N)n(Cc2ccccc2)c1C	61*	.	7	.	17	-12	8	-0.61	.
CC1CCCCN1Cc1c(O)ccc2c(=O)c(-c3ccccc3)coc12 (stereo unspecified)	87*	.	.	.	2	.	-35	1	.
CC(C)Oc1ccc(C(=O)Nc2ccc(N3CCN(C(=O)c4ccco4)CC3)cc2)cc1	69*	.	.	.	.	.	57	-0.23	-4
CCOc1cc(C(=O)Nc2ccc(N3CCN(S(C)(=O)=O)CC3)cc2)cc(OCC)c1OCC	61*	-3	14	-5	-17	0	93*	0.8	7
C=CCn1c(C)cc(C(=O)CSc2nc3ccccc3c(=O)[nH]2)c1C	-6	28	15	-37	.	-1	.	.	.
COc1cc(CNC(=O)c2cccc(COc3ccc(Cl)cc3)c2)cc(OC)c1	57*	19	22	-8	2	.	92*	-0.29	-3
O=C(c1nn2c(C(F)(F)F)cc(-c3cccs3)nc2c1Cl)N1CCCc2ccccc21	53*	1	27	-4	0	.	26	1.4	.
COc1cccc(C(=O)NC2CCCc3c2cnn3-c2cc(C)cc(C)c2)c1 (stereo unspecified)	74*	.	.	.	-3	31	108*	-0.27	10
COc1ccc(C2(c3ccc(OC)cc3)NC(=O)N(CC(=O)Nc3cc(C)ccc3OC)C2=O)cc1	86*	.	.	.	-3	28	106*	-1	12
O=C(c1ccc(S(=O)(=O)Nc2cccc(C(F)(F)F)c2)cc1)N1CCOCC1	58*	.	.	.	-3	6	90*	0.61	18
CC(=O)NC(c1ccccc1)c1nc(-c2cc(F)cc(F)c2)cs1 (stereo unspecified)	.	.	.	.	.	-6	.	.	.
COc1ccccc1N1CCN(C(=O)Cn2ncc3c([nH]c4ccccc43)c2=O)CC1	52*	.	.	.	8	.	71*	-1.5	8
Cc1cc(C)cc(NC(=O)CCC(=O)Nc2cc(C)on2)c1	75*	4	27	-1	9	.	71*	-1.2	0
CCCC(=O)N(Cc1cc2cc(OC)ccc2[nH]c1=O)c1ccc(OC)cc1	.	.	.	.	.	-7	.	.	.
Nc1nc(-c2ccccc2)c(N=Nc2ccccc2Cl)s1	104*	-13	29	9	5	.	114*	-0.57	32
Cc1ccc(N=Nc2cc(C)ccc2O)c(C)c1	15	.	.	.	5	.	.	.	.
COc1ccc(N2CCN(C3CC(=O)N(Cc4ccc(N5CCCC5=O)cc4)C3=O)CC2)cc1 (stereo unspecified)	.	13	4	8	-1	-17	.	.	.
Cc1ccccc1S(=O)(=O)NC(=O)C1(C)CCN1C(=O)c1ccccc1CCc1ccccc1 (stereo unspecified)	.	.	.	.	.	7	.	.	.
SMILES	Hep lipid drop	STAT3 blocker	PPC-1+TRAIL kill	STAT1 blocker	Platelet DG rel	TAG inh	Hep lipid conf	AML12 tox img	AML12 tox ATP
COc1ccc(CNC(=O)C2CCCN(C(=O)Nc3ccccc3OC)C2)cc1 (stereo unspecified)	81*	.	.	.	-4	.	99*	-0.73	10
CC(=O)OCC(=O)[C@@]1(O)CC[C@H]2[C@@H]3CCC4=CC(=O)CC[C@]4(C)[C@H]3[C@@H](O)C[C@@]21C	50*	8	12	-19	-2	21	24	0.65	.
CCN1CCN(c2cc(C)c3cc(NC(=O)CCC(=O)Nc4ccc(OC)cc4OC)ccc3n2)CC1	89*	.	.	.	8	.	94*	0.97	16
O=C(Cc1ccc(NC(=O)C2CCN(C(=O)C3CCCC3)CC2)cc1)Nc1ccc(C(=O)N2CCOCC2)cc1	.	.	.	.	.	9	.	.	.
CCOc1ccc(CCNC(=O)C2(c3ccccc3)CC2)cc1OCC	56*	.	.	.	-9	19	83*	-0.36	13
COc1ccccc1NC(=O)N1CCCC1C(=O)Nc1ccc2c(c1)OCO2 (stereo unspecified)	71*	5	13	-2	-3	43	71*	0.22	7
C/C(=N\NC(=O)c1cc(C)[nH]n1)c1cccs1	7	33	7	-8	5	22	.	.	.
CCCCCC(O)(c1ccc(OCC)cc1)C(CN1CCOCC1)c1ccccc1 (stereo unspecified)	54*	.	.	.	-2	.	73*	0.22	-8
CC(C)C(=O)Nc1ccc2c(c1)nc(CCN1CCN(c3ccccn3)CC1)n2C	0	.	.	.	6	.	.	.	.
Cc1c(C(=O)N(C)Cc2ccc(F)cc2)sc(=O)n1Cc1ccccc1C#N	.	.	.	.	.	2	.	.	.
CCN1CCCSC1=S	.	.	.	.	.	6	.	.	.
O=C(Nc1ccc(F)cc1)c1cc2ccccc2o1	-1	.	.	.	11	7	.	.	.
Nc1nc(-c2ccccc2)c(N=Nc2cccc3ccccc23)s1	113*	-18	4	5	7	.	115*	0.42	44
CC(C)OC(=O)/C(=C/c1ccc2c(c1)c1ccccc1n2C)NC(=O)c1ccccc1	53*	-11	28	-22	-7	.	96*	-0.2	-6
O=C(CNc1ccccc1)N/N=C/c1cn(-c2ccccc2)nc1-c1ccccc1	58*	3	14	-4	-11	.	38	0.37	.
CN1CCn2cnc(C(=O)Nc3ccc(Cl)cc3)c2C1=O	.	.	.	.	.	2	.	.	.
CCCCNC(=O)CCC(=O)Nc1ccc2nc(N3CCOCC3)cc(C)c2c1	.	-7	14	-16	-3	4	.	.	.
O=Nc1c(-c2c(O)[nH]c3cc(Br)ccc23)[nH]c2ccccc12	75*	.	.	.	2	84*	112*	2.5	67*
CCC(=O)N1CCCC(C)(C(=O)Nc2nccc3ccccc23)C1 (stereo unspecified)	.	.	.	.	.	10	.	.	.

Screening results (PubChem BioAssay)
